SMILES strings stand for the structures.

For experiment [1], the system named is Blood. Put plainly: Inhibition of LPS-induced IL8 release in human whole blood. In kind it is functional, tissue-based. In a few lines:
(§1)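 Healthy human whole blood, ex vivo, was stimulated with LPS. TNF-α, IL-1β, IL-6, IL-8, IL-10 and IL-12p70 were quantified concurrently by a multiplexed flow-cytometric bead array. IC50 is the concentration inhibiting 50% of the response. Run in triplicate with polymyxin B reference and negative and positive controls.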

A further experiment relates to HEK293. Put plainly: Inhibition of LPS-induced NF-kappaB production in HEK293 cells. It is filed as functional, cell-based. To be noted: Homo sapiens. In a few lines:
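HEK293 cells cotransfected with TLR4, CD14 and MD2 were stimulated with LPS, and induction of NF-κB was quantified. IC50 is the concentration inhibiting 50% of the response. Run in triplicate with polymyxin B reference and negative and positive controls.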

Experiment [2] concerns Blood. Put plainly: Inhibition of LPS-induced TNFalpha release in human whole blood. It is filed as functional, tissue-based. The procedure, abridged: as §1
Experiment [3] is described as follows: Binding affinity to lipid A moiety of LPS in gram negative bacteria by fluorescent-based displacement assay. In a few lines:
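LPS binding measured by automated rapid-throughput fluorescence displacement of the probe BODIPY-TR cadaverine from LPS. ED50 is the concentration displacing 50% of LPS-bound probe. Run in triplicate, with polymyxin B as reference and negative and positive controls.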

The next experiment has as its system J774.1. Put plainly: Inhibition of LPS-induced nitric oxide production in murine J774.1 cells by automated Griess assay. It is filed as functional, cell-based. The following applies: Mus musculus. The procedure, abridged:
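Murine macrophage J774A.1 cells were stimulated with 100 ng/mL LPS, and NO was read by automated Griess assay. IC50 is the concentration inhibiting 50% of the response. Run in triplicate with polymyxin B reference and negative and positive controls.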
(In general: Nitrite, measured by Griess reagent, commonly stands in for NO production.)

Experiment [4] concerns Blood. Put plainly: Inhibition of LPS-induced IL6 release in human whole blood. It is filed as functional, tissue-based. In a few lines: as §1
Experiment [5] concerns Mus musculus. Put plainly: Protection against LPS-induced lethality in galactosamine-sensitized CF1 mouse model of septic shock at 8 mg/kg after 24 hrs. It is filed as functional, organism-based. More on the design: dose 8 mg/kg. In a few lines: (§2)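 Female outbred CF-1 mice, 9–11 weeks old and 22–28 g, were sensitized with D-galactosamine. Cohorts of five received graded compound doses in saline i.p. in one flank, immediately before an i.p. challenge of 200 ng E. coli 0111:B4 LPS (2× LD100) in the other flank. Lethality was scored at 24 h.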

Experiment [6] deals with Mus musculus. Put plainly: Protection against LPS-induced lethality in galactosamine-sensitized CF1 mouse model of septic shock at >2 mg/kg after 24 hrs. It is filed as functional, organism-based. The procedure, abridged: as §2

In general, IC50 refers to the midpoint of a concentration-inhibition curve. Read a high IC50 as weaker potency. Regarding `CCCCCCCCCCCCCCCCCCS(=O)(=O)NCCCNCCCCNCCCN`, the 50% inhibitory concentration (IC50) in the experiment on Blood [1] came to 15.4 µM; in the experiment on HEK293, 0.36 µM; in the experiment on Blood [2], 18 µM; in the experiment with J774.1, 0.48 µM; in the experiment on Blood [4], 8.8 µM. The ED50 in experiment [3] came to 6.01 µM.
Consider `CCCCCCCCCCCCCCCCCCS(=O)(=O)NCCCN(CCCNCCCCNCCCN)CCCNS(=O)(=O)CCCCCCCCCCCCCCCCCC`, for which the IC50 in the experiment with HEK293 was found to be 64 µM. In experiment [3], the ED50 was determined as 28.3 µM.
Consider `CCCCCCCCCCCCCCCCCCS(=O)(=O)NCCCNCCCNCCCCNCCCNCCCNS(=O)(=O)CCCCCCCCCCCCCCCCCC`, for which the IC50 was 6.49 µM with HEK293 and 4.22 µM in the experiment with J774.1. In experiment [3], this compound yielded an ED50 of 5000 µM.
The like results for `CCCCCCCCCCCCCCCCS(=O)(=O)NCCCOCCCCOCCCN` were, in that order, 22.4 µM, 30.9 µM and above 5000 µM.
The like results for `CCCCCCCCCCCCCCCCS(=O)(=O)N(CCCN)CCCCNCCCN` were, in that order, 2.68 µM, 13.7 µM and 45.6 µM.
With `CCCCCCCCCCCCCCCCS(=O)(=O)NCCCN(CCCN)CCCN`, it took 9.19 µM to reach half-maximal inhibition in the experiment with HEK293 (IC50). The ED50 in experiment [3] came to 12.3 µM.
The matching figures for `CCCCCCCCS(=O)(=O)NCCNCCCNCCN`: 13.8 µM and 10.6 µM.
In the case of `CCCCCCCCS(=O)(=O)NCCCNCCCNCCCCNCCCN`, the 50% inhibitory concentration (IC50) in the experiment with HEK293 turned out to be 0.816 µM; in the experiment on J774.1 it was 6.47 µM. This compound registered an ED50 in experiment [3] of 2.84 µM.
The like results for `CCCCCCCCCCCCCCCCS(=O)(=O)NCCCN(CCCNCCCCNCCCN)CCCNS(=O)(=O)CCCCCCCCCCCCCCCC` were, in that order, 4.85 µM, 15.1 µM and 26.4 µM.
The matching figures for `CCCCCCCCCCCCCCCCS(=O)(=O)NCCCNCCCNCCCCNCCCNCCCNS(=O)(=O)CCCCCCCCCCCCCCCC`: 11.7 µM, 6.3 µM and 133 µM.
Regarding `CCCCCCCCCCCCCCCCS(=O)(=O)NCCN(CCN)CCN`, inhibition in the experiment with HEK293 was half-maximal at 0.379 µM (IC50). Also, the ED50 in experiment [3] is 3.54 µM.
For the compound `CCCCCCCCCCS(=O)(=O)NCCCN(CCCNCCCCNCCCN)CCCNS(=O)(=O)CCCCCCCCCC`, the 50% inhibitory concentration (IC50) with HEK293 was determined as 5.17 µM; in the experiment on J774.1, 1.1 µM. Also, in experiment [3], the ED50 amounted to 2.4 µM.
The matching figures for `CCCCCCCCCCCCS(=O)(=O)NCCCN(CCCNCCCCNCCCN)CCCNS(=O)(=O)CCCCCCCCCCCC`: 13.2 µM, 2.27 µM and 3.98 µM.
In the case of `CCCCCCCCCCCCS(=O)(=O)NCCCNCCCNCCCN`, the IC50 in the experiment on HEK293 worked out at 0.363 µM. The compound further displayed an ED50 in experiment [3] of 4.27 µM.
As to `CCCCCCCCCCS(=O)(=O)NCCCNCCCNCCCCNCCCNCCCNS(=O)(=O)CCCCCCCCCC`, the IC50 in the experiment with HEK293 was 4.2 µM; with J774.1 it was 0.692 µM. This compound also displayed an ED50 in experiment [3] of 13.5 µM.
The matching figures for `CCCCCCCCCCS(=O)(=O)NCCCN(CCCNCCCNCCCCNCCCN)CCCNS(=O)(=O)CCCCCCCCCC`: 2.2 µM, 0.43 µM and 1.16 µM.
The matching figures for `CCCCCCCC(=O)NCCCN(CCCNCCCNCCCCNCCCN)CCCNC(=O)CCCCCCC`: 3.17 µM, 2.48 µM and 1.32 µM.
In turn, `CCCCCCCCS(=O)(=O)NCCCNC/C=C/CNCCCN` returned an IC50 in the experiment on HEK293 of 12.7 µM. Besides, in experiment [3], the ED50 amounted to 12.4 µM.
As to `CCCCCCCCCCCCS(=O)(=O)NCCCN(CCCNCCCNCCCCNCCCN)CCCNS(=O)(=O)CCCCCCCCCCCC`, the results for the IC50 in the experiment on HEK293 and in the experiment on J774.1 were 16.4 µM and 0.51 µM, respectively. For the same compound, in experiment [3], the ED50 was 6.82 µM.
The like results for `CCCCCCCCS(=O)(=O)NCCCNCCCNCCCCNCCCNCCCNS(=O)(=O)CCCCCCCC` were, in that order, 0.607 µM, 0.577 µM and 2.6 µM.
In the case of `CCCCCCCCCCCCS(=O)(=O)NCCCNCCCCNCCCN`, the half-maximal inhibitory concentration (IC50) in the experiment with HEK293 is 0.41 µM; in the experiment on J774.1, 1.34 µM. In addition, in experiment [3], the ED50 turned out to be 2.69 µM.
For `CCCCCCCCCCCCCCCCS(=O)(=O)NCCCNCCCNCCCCNCCCN`, the IC50 in the experiment with Blood [1] worked out at 15.1 µM; in the experiment with HEK293 it was 0.2 µM; in the experiment with Blood [2], 14.2 µM; in experiment [3], 4.2 µM; in the experiment with J774.1, 0.12 µM; in the experiment with Blood [4] it was 5.92 µM. The same compound showed an ED50 in experiment [3] of 4.71 µM. Also, the Activity result with Mus musculus [5] is “Dose-dependent effect”.
Consider `CCCCCCCCS(=O)(=O)NCCCN(CCCNCCCCNCCCN)CCCNS(=O)(=O)CCCCCCCC`, for which the IC50 with HEK293 is 0.669 µM; with J774.1, 1.82 µM. This compound also yielded an ED50 in experiment [3] of 2.17 µM.
Turning to `CCCCCCCCCCCCS(=O)(=O)NCCCNCCCNCCCCNCCCN`, the half-inhibitory concentration (IC50) came out at 15.3 µM with Blood [1]; 0.19 µM in the experiment on HEK293; 30.1 µM in the experiment with Blood [2]; 0.39 µM with J774.1; 12.1 µM with Blood [4]. The compound also registered an ED50 in experiment [3] of 2.92 µM.
Turning to `CCCCCCCCCCCCCCCCS(=O)(=O)NCCCNCCCCNCCCN`, the half-inhibitory concentration (IC50) in the experiment with Blood [1] came out at 15.2 µM; in the experiment on HEK293, 0.28 µM; in the experiment on Blood [2] it was 22.1 µM; with J774.1 it was 0.45 µM; in the experiment on Blood [4], 8.17 µM. Also, in experiment [3], the ED50 is 3.87 µM. The Activity entry in the experiment on Mus musculus [5] was “Dose-dependent effect”.
Take `CCCCCCCCCCS(=O)(=O)NCCCNCCCCNCCCN`: the half-maximal inhibitory concentration (IC50) in the experiment on HEK293 was found to be 0.5 µM; in the experiment with J774.1, 4.42 µM. Also, the ED50 in experiment [3] came to 3.7 µM.
The matching figures for `CCCCCCCCCCCCCCCCCCS(=O)(=O)NCCCNCCCNCCCCNCCCN`: 1.06 µM, 0.23 µM and 4.45 µM.
On to `CCCCCCCCCCS(=O)(=O)NCCCNCCCNCCCCNCCCN`, for which the IC50 in the experiment on Blood [1] is 22.4 µM; in the experiment with HEK293, 0.278 µM; with Blood [2], 32.9 µM; in the experiment on J774.1, 1.09 µM; with Blood [4] it was 29.4 µM. The compound also yielded an ED50 in experiment [3] of 2.89 µM.
For `CCCCCCCCCCCCS(=O)(=O)NCCNCCCNCCN`, the IC50 in the experiment on HEK293 came to 0.686 µM. In addition, the ED50 in experiment [3] was 4.77 µM.
The like results for `CCCCCCCCCCCCS(=O)(=O)NCCCNC/C=C/CNCCCN` were, in that order, 0.522 µM and 3.83 µM.
Take `CCCCCCCCS(=O)(=O)NCCCNCCCCNCCCN`: the half-maximal inhibitory concentration (IC50) worked out at 33.3 µM with HEK293 and 1.44 µM in the experiment on J774.1. Moreover, the ED50 in experiment [3] turned out to be 6.64 µM.
The like results for `CCCCCCCCCCCCS(=O)(=O)NCCCNCCCNCCCCNCCCNCCCNS(=O)(=O)CCCCCCCCCCCC` were, in that order, 10.3 µM, 5 µM and 55.2 µM.
The like results for `CCCCCCCCCCCCCCCCS(=O)(=O)NCCCN(CCCNCCCNCCCCNCCCN)CCCNS(=O)(=O)CCCCCCCCCCCCCCCC` were, in that order, 2.68 µM, 5.2 µM and 9.31 µM.
In the experiment with HEK293, `CCCCCCCCS(=O)(=O)NCCCNCCCNCCCN` displayed an IC50 of 5.56 µM. In experiment [3], the ED50 worked out at 6.7 µM.
For `CCCCCCCC(=O)NCCCN(CCCNCCCCNCCCN)CCCNC(=O)CCCCCCC`, the concentration for half-maximal inhibition (IC50) in the experiment on HEK293 worked out at 9.76 µM; in the experiment with J774.1, 9.02 µM. This compound also came in with an ED50 in experiment [3] of 1 µM.
For the compound `CCCCCCCCS(=O)(=O)NCCCN(CCCNCCCNCCCCNCCCN)CCCNS(=O)(=O)CCCCCCCC`, the IC50 with Blood [1] is 12.5 µM; in the experiment on HEK293, 0.3 µM; in the experiment on Blood [2], 11 µM; in the experiment on J774.1 it was 0.32 µM; with Blood [4] it was 7.77 µM. Also, in experiment [3], the ED50 came out at 2.62 µM. Besides, in the experiment on Mus musculus [6], the Activity entry is “Toxic”.

(Values after ChEMBL document CHEMBL1141383, “Polycationic sulfonamides for the sequestration of endotoxin” (J Med Chem, 2007).)
